Measurements as given in ChEMBL document CHEMBL4118094, “Structure-Guided Design and Initial Studies of a Bifunctional MEK/PI3K Inhibitor (ST-168)” (ACS Med Chem Lett, 2017).
Activity calls are given as the source filed them. No cut-off for these calls is given here.

Assays:
A-375 [1] = assay: Antitumor activity against human A375 cells xenografted in athymic Foxn1nu mouse assessed as tumor growth inhibition at 400 mg/kg, qd administered via oral gavage measured after 35 days by MRI imaging analysis; type: functional, organism-based
In short: (§1)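 Nude mice inoculated in the flank with 5 x 10^6 A375 cells in 100 µl. Dosing began once tumors exceeded 100 mm3, after randomization. Daily oral gavage at 400 mg/kg until sacrifice at 42 days; vehicle was 200 µl OraPlus. Tumor growth followed by MRI twice per week.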

A-375 [2] = assay: Antiproliferative activity against human A375 spheroids at 20 uM after 72 hrs by calcein AM/ethidium homodimer 1 staining based fluorescence microscopy; type: functional, cell-based
In short: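 A375 melanoma spheroids exposed 72 h to compound at 20 µM; then stained with calcein AM (live, green) and ethidium homodimer-1 (dead, red). Read by fluorescence microscopy. Replicate experiments, representative images.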

[3] = molecular target: PI3-kinase p110-delta/p85-alpha (Homo sapiens, UniProt O00329); assay: Inhibition of recombinant human full length His-tagged PI3K p110delta/p85alpha expressed in baculovirus expression system coexpressing PIK3R1 by TR-FRET assay
Chain of PI3-kinase p110-delta/p85-alpha (P27986 whole entry, canonical isoform): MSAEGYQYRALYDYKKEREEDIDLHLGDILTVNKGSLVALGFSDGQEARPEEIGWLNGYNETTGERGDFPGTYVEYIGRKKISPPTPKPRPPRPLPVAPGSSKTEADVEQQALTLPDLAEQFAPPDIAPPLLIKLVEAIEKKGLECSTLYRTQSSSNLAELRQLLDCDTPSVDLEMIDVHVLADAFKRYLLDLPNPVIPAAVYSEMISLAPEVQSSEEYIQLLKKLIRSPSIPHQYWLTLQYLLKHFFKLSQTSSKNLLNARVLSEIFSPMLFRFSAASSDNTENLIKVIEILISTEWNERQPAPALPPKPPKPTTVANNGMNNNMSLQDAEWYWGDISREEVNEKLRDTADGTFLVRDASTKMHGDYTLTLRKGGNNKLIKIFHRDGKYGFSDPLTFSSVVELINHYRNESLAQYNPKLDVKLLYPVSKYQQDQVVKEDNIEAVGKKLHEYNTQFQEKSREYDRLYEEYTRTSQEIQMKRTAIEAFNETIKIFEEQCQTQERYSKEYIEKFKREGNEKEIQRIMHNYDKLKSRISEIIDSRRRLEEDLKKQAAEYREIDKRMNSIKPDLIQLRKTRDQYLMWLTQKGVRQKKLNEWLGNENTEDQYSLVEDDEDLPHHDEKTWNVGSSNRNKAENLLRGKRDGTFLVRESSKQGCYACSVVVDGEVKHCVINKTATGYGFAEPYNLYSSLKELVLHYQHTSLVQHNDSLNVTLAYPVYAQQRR
Chain of PI3-kinase p110-delta/p85-alpha (O00329 whole entry, canonical isoform): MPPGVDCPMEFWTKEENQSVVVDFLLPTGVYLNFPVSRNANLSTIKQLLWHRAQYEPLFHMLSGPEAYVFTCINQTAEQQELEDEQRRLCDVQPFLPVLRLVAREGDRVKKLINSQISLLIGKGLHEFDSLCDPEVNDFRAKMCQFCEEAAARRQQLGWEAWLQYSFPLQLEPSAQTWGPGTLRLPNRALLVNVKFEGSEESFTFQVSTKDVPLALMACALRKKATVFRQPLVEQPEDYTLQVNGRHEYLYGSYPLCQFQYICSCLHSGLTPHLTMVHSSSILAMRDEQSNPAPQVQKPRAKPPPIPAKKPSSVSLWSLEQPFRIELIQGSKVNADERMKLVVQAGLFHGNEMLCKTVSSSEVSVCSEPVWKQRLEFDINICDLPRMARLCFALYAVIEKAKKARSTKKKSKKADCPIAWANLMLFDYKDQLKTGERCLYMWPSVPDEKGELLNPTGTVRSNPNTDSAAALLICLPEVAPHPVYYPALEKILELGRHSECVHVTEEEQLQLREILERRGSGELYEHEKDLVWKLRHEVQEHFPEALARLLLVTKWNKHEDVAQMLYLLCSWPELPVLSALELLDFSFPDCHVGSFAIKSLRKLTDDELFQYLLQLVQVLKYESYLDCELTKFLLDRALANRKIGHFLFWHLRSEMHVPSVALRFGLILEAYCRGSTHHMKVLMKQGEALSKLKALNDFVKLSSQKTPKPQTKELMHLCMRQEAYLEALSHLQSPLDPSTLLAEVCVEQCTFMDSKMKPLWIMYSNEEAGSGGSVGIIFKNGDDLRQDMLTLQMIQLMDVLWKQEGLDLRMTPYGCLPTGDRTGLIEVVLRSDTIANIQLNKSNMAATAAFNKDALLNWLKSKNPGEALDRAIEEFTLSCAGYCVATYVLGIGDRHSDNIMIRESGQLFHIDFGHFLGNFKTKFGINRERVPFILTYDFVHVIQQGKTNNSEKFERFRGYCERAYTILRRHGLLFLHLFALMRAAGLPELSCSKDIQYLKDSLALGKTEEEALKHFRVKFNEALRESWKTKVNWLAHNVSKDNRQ
In short: (§2)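 PI3K isoform activity by fluorescence-based Adapta TR-FRET kinase assay. Values are the average of 3 experiments, each run in duplicate, given as mean ± SEM.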

[4] = molecular target: T1, Dual specificity mitogen-activated protein kinase kinase 1 (Homo sapiens, UniProt Q02750); assay: Inhibition of MEK1 in human A375 cell lysate assessed as reduction in ERK1/2 phosphorylation at Thr202/Tyr204 at 20 uM after 1 hr by Western blot analysis
T1 sequence (Q02750 whole entry): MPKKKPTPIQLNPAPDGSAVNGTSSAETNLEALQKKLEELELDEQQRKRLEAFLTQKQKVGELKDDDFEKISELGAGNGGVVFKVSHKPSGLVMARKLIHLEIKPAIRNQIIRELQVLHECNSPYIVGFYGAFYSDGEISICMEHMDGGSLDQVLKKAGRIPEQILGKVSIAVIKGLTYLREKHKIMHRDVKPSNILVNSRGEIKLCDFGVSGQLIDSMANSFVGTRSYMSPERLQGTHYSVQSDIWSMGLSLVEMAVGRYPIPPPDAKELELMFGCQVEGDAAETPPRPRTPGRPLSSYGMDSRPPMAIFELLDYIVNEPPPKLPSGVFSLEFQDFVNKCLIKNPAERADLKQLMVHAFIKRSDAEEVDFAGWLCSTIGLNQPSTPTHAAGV
In short: (§3)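 A375 cells (constitutive MEK1/PI3K pathway activation) incubated 1 h with compound at 20 µM against equimolar DMSO. Lysates immunoblotted: ERK1/2 phosphorylation for MEK1 activity, AKT Ser473 phosphorylation for PI3K activity.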

[5] = molecular target: PI3-kinase p110-alpha/p85-alpha (Homo sapiens, UniProt P42336); assay: Inhibition of recombinant human full length His-tagged PI3K p110alpha/p85alpha expressed in baculovirus expression system coexpressing PIK3R1 by TR-FRET assay; in short: as §2
Chain of PI3-kinase p110-alpha/p85-alpha (P27986 whole entry): as the sequence (P27986 whole entry, canonical isoform) above
Chain of PI3-kinase p110-alpha/p85-alpha (P42336 whole entry): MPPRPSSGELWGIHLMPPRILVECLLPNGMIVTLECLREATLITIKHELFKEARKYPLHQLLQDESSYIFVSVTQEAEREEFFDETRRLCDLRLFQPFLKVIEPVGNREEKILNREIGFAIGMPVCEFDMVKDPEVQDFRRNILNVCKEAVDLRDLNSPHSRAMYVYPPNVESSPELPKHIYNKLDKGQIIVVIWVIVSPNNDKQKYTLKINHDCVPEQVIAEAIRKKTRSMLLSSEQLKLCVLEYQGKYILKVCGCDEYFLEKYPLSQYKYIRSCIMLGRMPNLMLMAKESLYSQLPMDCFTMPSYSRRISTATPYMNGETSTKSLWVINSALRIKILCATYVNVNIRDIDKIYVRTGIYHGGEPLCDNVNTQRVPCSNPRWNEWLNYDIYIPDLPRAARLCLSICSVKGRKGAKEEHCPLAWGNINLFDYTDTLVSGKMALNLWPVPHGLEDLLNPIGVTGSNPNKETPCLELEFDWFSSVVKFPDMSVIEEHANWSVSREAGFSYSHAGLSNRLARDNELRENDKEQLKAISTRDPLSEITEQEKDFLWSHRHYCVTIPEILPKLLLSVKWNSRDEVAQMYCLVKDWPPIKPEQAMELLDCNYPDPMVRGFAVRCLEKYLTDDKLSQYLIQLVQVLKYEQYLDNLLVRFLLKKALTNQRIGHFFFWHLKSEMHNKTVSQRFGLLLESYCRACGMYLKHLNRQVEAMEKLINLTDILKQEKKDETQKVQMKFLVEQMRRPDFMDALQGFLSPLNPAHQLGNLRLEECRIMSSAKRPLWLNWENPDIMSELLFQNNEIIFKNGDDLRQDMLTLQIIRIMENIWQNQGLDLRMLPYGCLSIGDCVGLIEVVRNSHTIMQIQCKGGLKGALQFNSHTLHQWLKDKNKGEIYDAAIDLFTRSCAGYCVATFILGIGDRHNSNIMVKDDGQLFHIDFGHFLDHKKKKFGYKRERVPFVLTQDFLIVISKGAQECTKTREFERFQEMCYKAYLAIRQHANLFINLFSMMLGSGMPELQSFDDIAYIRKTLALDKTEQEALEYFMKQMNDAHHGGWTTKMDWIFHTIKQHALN

Homo sapiens = organism: Homo sapiens; assay: Inhibition of PI3K in human A375 cell lysate assessed as reduction in Akt phosphorylation at Ser473 residue at 20 uM after 1 hr by Western blot analysis; in short: as §3
[6] = molecular target: T1, Dual specificity mitogen-activated protein kinase kinase 1; assay: Inhibition of recombinant human GST-tagged MEK1 expressed in baculovirus infected Sf9 insect cells using inactive ERK2 as substrate preincubated for 30 mins followed by substrate addition measured after 2 hrs by kinase-glo reagent based bioluminescence assay
A-375 [7] = assay: Antitumor activity against human A375 cells xenografted in athymic Foxn1nu mouse assessed as tumor growth inhibition at 400 mg/kg, qd administered via oral gavage for 42 days measured twice per week by MRI imaging analysis; type: functional, organism-based; in short: as §1

| IC50 [3] [nM] | inhibition [4] | IC50 [5] [nM] | inhibition (Homo sapiens) | IC50 [6] [nM] | SMILES | TGI (A-375 [1]) | Activity (A-375 [2]) | TGI (A-375 [7]) |
| --- | --- | --- | --- | --- | --- | --- | --- | --- |
| 41.7 | Active | 69.2 | Active | 182 | O=C(NOCCOCCOCCOCCC(=O)N1CCN(c2nc(N3CCOCC3)nc(-n3c(C(F)F)nc4ccccc43)n2)CC1)c1ccc(F)c(F)c1Nc1ccc(I)cc1F | Active | Active |  |
| 142 |  | 180 |  |  | FC(F)c1nc2ccccc2n1-c1nc(N2CCNCC2)nc(N2CCOCC2)n1 |  |  |  |
| 942 | Active | 191 | Active | 398 | O=C(NOCCOCCOCCOCCN1CCN(c2nc(N3CCOCC3)nc(-n3c(C(F)F)nc4ccccc43)n2)CC1)c1ccc(F)c(F)c1Nc1ccc(I)cc1F |  | Active | Active |
| 2.9 |  | 8.2 |  |  | CC(=O)N1CCN(c2nc(N3CCOCC3)nc(-n3c(C(F)F)nc4ccccc43)n2)CC1 |  |  |  |
| 1.3 |  | 11.5 |  |  | NOCCOCCOCCOCCC(=O)N1CCN(c2nc(N3CCOCC3)nc(-n3c(C(F)F)nc4ccccc43)n2)CC1 |  |  |  |
